Source: PubChem BioAssay
Shown are actives, neighbours in structure and some others; about 2.3% of the full set was active somewhere.
GalR3 antagonist: antagonists of human GalR3; inhibition, % at 3 µM; 360,000 tested, 0.44% active; HEK293 GalR3-CNG cAMP membrane potential fluorescence; galR3 body fused to GalR1 C-terminus;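 active = inhibition above the screen-wide average plus 3 SD, cut at about 13% in these data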;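 note: forskolin and galanin both at EC90 stimulate the cells; cAMP rise reported by CNG channel membrane potential dye signal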
COUP-TFII inh: NR2F2 (human) inhibition, primary screen; P24468; HEK293T NGFI-A luciferase reporter, luminescence; inhibition, % at 8.6 µM; 370,000 tested, 0.7% active; AID 686940;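 active = inhibition above a per-plate cutoff, mean inhibition of test wells between control levels plus 3 SD, cut at about 38% in these data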;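 note: cells cotransfected with COUP-TFII expression vector driving the NGFI-A reporter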
NR2E3 ag-1: agonists of human nuclear receptor NR2E3 | Q9Y5X4 | GST-NR2E3/biotin-RetCOR TR-FRET, 1536-well | inhibition of corepressor binding, % at 4.78 µM | 320,000 tested, 0.12% active | AID 2300;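 active = percent inhibition above the cutoff of mean plus 3 SD of all tested compounds, set per screening campaign, cut at about 20% in these data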
Target sequence (Q9Y5X4 whole entry, looked up): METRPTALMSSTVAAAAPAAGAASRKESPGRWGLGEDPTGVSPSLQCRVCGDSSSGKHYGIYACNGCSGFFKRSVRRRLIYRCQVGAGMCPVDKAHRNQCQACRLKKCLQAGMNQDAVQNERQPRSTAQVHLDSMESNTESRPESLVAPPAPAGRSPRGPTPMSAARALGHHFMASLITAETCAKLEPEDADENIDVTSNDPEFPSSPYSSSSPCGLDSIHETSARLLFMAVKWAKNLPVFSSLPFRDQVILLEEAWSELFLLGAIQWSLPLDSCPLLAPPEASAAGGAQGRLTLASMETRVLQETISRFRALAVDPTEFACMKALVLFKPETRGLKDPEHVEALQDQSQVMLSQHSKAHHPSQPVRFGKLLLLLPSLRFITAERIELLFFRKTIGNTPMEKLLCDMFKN
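Material: NR2E3–RetCOR corepressor complex / Amount: 1.35 nM GST-NR2E3 / Medium: Tris pH 7.5 / Compound: single nominal compound dose of 4.8 µM / Incubation: 5 h at 4 °C / Technique: TR-FRET, Eu(K)-anti-GST donor, streptavidin-D2 acceptor, ex 340, em 617/671 nm / Read-out basis: percent loss of FRET ratio relative to control wells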
NR2E3 ag-2: human photoreceptor-specific nuclear receptor agonism; inhibition of corepressor binding, % at 3.98 µM; CHO-S Gal4-NCOR/VP16-NR2E3 two-hybrid, luciferase; 360,000 tested, 0.35% active; Q9Y5X4;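 active = inhibition above the mean of all tested compounds plus 3 SD, cut at about 70% in these data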;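 note: higher means lower luciferase signal from less NR2E3 corepressor binding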
CHT PAM: human CHT allosteric activation; AID 488977; Q9GZV3; CHT-expressing cells, membrane potential dye, choline EC20; hits give high values; LV-AA mutant CHT in HEK293 cells; B-score at 10 µM; 310,000 tested, 0.49% active;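 active = initial fluorescence not abnormally high and integrated response B-score, plate-corrected, over 3 SD above library mean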
CHT block: human CHT choline transport inhibition; Q9GZV3; CHT-expressing cells, membrane potential dye, choline response; hits give low values; B-score at 10 µM; 310,000 tested, 0.86% active; AID 488975;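 active = B-score over 3 SD under the library average, and starting fluorescence ratio not unusually high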;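 note: choline stimulus applied at its EC90 after an EC20 pre-addition; B-score computed on integrated fluorescence ratio after choline addition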
GalR3 antag conf: confirmation of human galanin receptor 3 antagonists; shares compounds with GalR3 antagonist; HEK293 GalR3 CNG cAMP biosensor, membrane potential fluorescence; galR3 fused to GalR1 carboxy tail; challenged with forskolin and galanin at EC90; inhibition, % at 3 µM; 1,600 tested, 59% active; AID 652245;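 active = inhibition above the primary screen's cutoff, the mean inhibition of all screened compounds plus 3 SD, cut at about 13% in these data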
CNG parental: counter-screen for GalR3 antagonists: nonspecific agonists in parental HEK-CNG cells. shares compounds with GalR3 antagonist. HEK293-CNG parental cells, cAMP membrane potential fluorescence; normalised: DMSO wells 0%, forskolin wells 100%. activation, % at 3 µM. 1,600 tested, 10% active. AID 652268; in the data active = activation above about 1.3%
Each line names hits and unclear results; the compound was inactive in the other large screens (follow-up assays come after a bar, where shown).

CCc1ccc(NC(=O)C2CCN(S(=O)(=O)c3ccc4c(c3)CC(C)N4C(C)=O)CC2)cc1 (stereo not given)	GalR3 antagonist 38 | GalR3 antag conf inactive | CNG parental inactive
Cc1ccc(/C=C2\CCOC2=O)cc1	none
Nc1nc(SCc2ccc(Cl)cc2)ns1	none
CC1CCN(CCCNC(=O)c2cn(C)c3ccc(S(=O)(=O)N4CCCC4)cc3c2=O)CC1	GalR3 antagonist 15, CHT PAM 6.8 | GalR3 antag conf inactive | CNG parental inactive
O=C(CN1C(=O)CCSc2ccccc21)Nc1ccc(Cl)cc1	none (no result: GalR3 antagonist, NR2E3 ag-1, NR2E3 ag-2, CHT PAM, CHT block)
Cn1c(=O)[nH]c2c(Cl)nccc21	GalR3 antagonist 16 | GalR3 antag conf inactive | CNG parental inactive
COc1ccc(C2c3c(-c4cc(Cl)c(C)cc4O)n[nH]c3C(=O)N2Cc2cccnc2)cc1OC (stereo not given)	GalR3 antagonist 63.7 | GalR3 antag conf 66.8 | CNG parental inactive
COC(=O)[C@]12C[C@H](CC(=O)N3CCN(C(=O)C4CC4)CC3)C(=O)N(CCc3ccc(OC)c(OC)c3)C1=C[C@H](COCc1ccccc1)O[C@@H]2C	none (no result: GalR3 antagonist, NR2E3 ag-1, NR2E3 ag-2, CHT PAM, CHT block)
COC(=O)[C@H]1C[C@@]2(N3CCCC3)c3ccccc3N[C@H]2N1S(C)(=O)=O	none (no result: GalR3 antagonist, NR2E3 ag-1, NR2E3 ag-2, CHT PAM, CHT block)
COc1ccc(OC[C@@H](O)CNC(=O)c2cccc3c2C(=O)c2ccc(Cl)cc2S3(=O)=O)cc1	GalR3 antagonist 78.1 (no result: CHT PAM, CHT block) | GalR3 antag conf 58.0 | CNG parental inactive
COc1cc2c(cc1OC)-c1cc(N3CCCCCC3)nc(=O)n1CC2	GalR3 antagonist 50.0 | GalR3 antag conf 14.1 | CNG parental inactive
COc1ccc(NC(=S)N/C(=N/CS(=O)(=O)c2ccccc2)c2ccccc2)cc1	none
CCOC(=O)C1=C(c2ccccc2)OC(N)=C(C#N)C1c1cccs1 (stereo not given)	none
CCOC(=O)C1CCN(S(=O)(=O)c2ccc3c(c2)CC(C)N3C(=O)C2CC2)CC1 (stereo not given)	GalR3 antagonist 17 | GalR3 antag conf inactive | CNG parental inactive
COc1cc2c(cc1OC)-c1cc(Nc3ccccc3)nc(=O)n1CC2	GalR3 antagonist 44.1 | GalR3 antag conf 57.3 | CNG parental inactive
Cc1ccc(C#N)c(SCc2cc3c(cc2Cl)OCO3)n1	none
O=C(OC1CCOC1=O)c1ccc(N2CCCC2)c([N+](=O)[O-])c1 (stereo not given)	GalR3 antagonist 20 | GalR3 antag conf inactive | CNG parental inactive
CC(C)(C)c1ccc(NC(=O)COC(=O)CCN2C(=O)c3cccc([N+](=O)[O-])c3C2=O)cc1	none
COc1ccc(C2c3c(-c4ccccc4O)n[nH]c3C(=O)N2Cc2ccco2)cc1OC (stereo not given)	none
Cn1nccc1C(=O)Nn1cnnc1	none (no result: GalR3 antagonist) | GalR3 antag conf inactive | CNG parental inactive
CN(C(=O)c1cccc(NC(=O)Cc2ccc(NC(=O)C3CCN(C(=O)c4ccccc4)CC3)cc2)c1)C1CCC1	none (no result: NR2E3 ag-1, CHT PAM, CHT block)
COc1ccc(C2C3=C(CCCC3=O)Nc3ccc4ncccc4c32)cc1OC (stereo not given)	none
O=C(Nc1ccccc1)Nc1cc([N+](=O)[O-])ccc1F	GalR3 antagonist 21.3 | GalR3 antag conf inactive | CNG parental inactive
COc1ccc(S[C@]2(C(=O)N3CCOCC3)CC(=O)N(c3ccc(OC)cc3)[C@@H]2c2ccc(OC)cc2)cc1	none (no result: GalR3 antagonist, NR2E3 ag-1, NR2E3 ag-2, CHT PAM, CHT block)
Cc1cc(=O)[nH]c(SCC(=O)c2ccc3c(c2)NC(=O)CO3)n1	GalR3 antagonist 15.1 | GalR3 antag conf inactive | CNG parental inactive
COc1ccc(Nc2cc3n(c(=O)n2)CCc2cc(OC)c(OC)cc2-3)c(C)c1	GalR3 antagonist 39.5 | GalR3 antag conf 71.9 | CNG parental inactive
N#C/C(=C/c1cn(-c2ccccc2)nc1-c1cccc(S(=O)(=O)N2CCCC2)c1)C(=O)NCc1ccco1	GalR3 antagonist 13.8 | GalR3 antag conf 23.0 | CNG parental inactive
